Experimental data from ChEMBL document CHEMBL1122109, “Monophenolic octahydrobenzo[f]quinolines: central dopamine- and serotonin-receptor stimulating activity” (1982).
The source made the active and inactive calls. The calls are words filed in the database; no cut-off is given here.

Assays:
Rattus norvegicus [1] = species on record: Rattus norvegicus; assay: ED50 value was measured as dose required to produce a half-maximal reduction of Dopa accumulation in the striatum of reserpinized rat brain.; type: functional
Rattus norvegicus [2] = species on record: Rattus norvegicus; assay: ED50 value was measured as dose required to produce a half-maximal reduction of Dopa accumulation in limbic area of reserpinized rat brain.; type: functional
Rattus norvegicus [3] = species on record: Rattus norvegicus; assay: Motor activity was measured in the reserpinized rats as counts/60 min.; type: functional
In short: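 Male Sprague-Dawley rats (200-300 g) received reserpine 10 mg/kg ip 6 h before testing and DL-α-methyl-p-tyrosine methyl ester HCl 250 mg/kg ip 1 h before. Test drug was given sc in the neck: trans derivatives at 1 mg/kg (3100 nmol/kg), cis at 10 mg/kg (31000 nmol/kg), n = 4. Rats were placed singly in motility meters immediately and activity recorded for 60 min; means ± SEM.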

Rattus norvegicus [4] = species on record: Rattus norvegicus; assay: ED50 value was measured as dose required to produce a half-maximal reduction of Serotonin (5-HTP) accumulation in striatum of reserpinized rat brain; I is Inactive, no significant effect at doses approximately 40 times the ED50 for Dopa accumulation; type: functional, organism-based
Rattus norvegicus [5] = species on record: Rattus norvegicus; assay: ED50 value was measured as dose required to produce a half-maximal reduction of Serotonin (5-HTP) accumulation in limbic area of reserpinized rat brain; I is Inactive, no significant effect at doses approximately 40 times the ED50 for Dopa accumulation; type: functional, organism-based
Rattus norvegicus [6] = species on record: Rattus norvegicus; assay: Percent reduction of hemispheres in cortex was measured in the brain of reserpinized rats; I is Inactive, no significant effect at doses approximately 40 times the ED50 for Dopa accumulation; type: functional, organism-based
Rattus norvegicus [7] = species on record: Rattus norvegicus; assay: Percent reduction of hemispheres in cortex was measured in the brain of reserpinized rats.*: No significant effect at doses approximately 40 times the ED50; I is Inactive, no significant effect at doses approximately 40 times the ED50 for Dopa ac cumulation; type: functional, organism-based
Rattus norvegicus [8] = assay: ED50 value was measured as dose required to produce a half-maximal reduction of Serotonin (5-HTP) accumulation in striatum of reserpinized rat brain; I is Inactive at 11300 nmol/Kg; type: functional, organism-based
Rattus norvegicus [9] = assay: ED50 value was measured as dose required to produce a half-maximal reduction of Serotonin (5-HTP) accumulation in limbic area of reserpinized rat brain; I is Inactive at 11300 nmol/Kg; type: functional, organism-based
Rattus norvegicus [10] = assay: Percent reduction of hemispheres in cortex was measured in the brain of reserpinized rats; I is Inactive at 11300 nmol/Kg; type: functional, organism-based
Rattus norvegicus [11] = species on record: Rattus norvegicus; assay: ED50 value was measured as dose required to produce a half-maximal reduction of Serotonin (5-HTP) accumulation in limbic area of reserpinized rat brain; type: functional
Rattus norvegicus [12] = species on record: Rattus norvegicus; assay: Percent reduction of hemispheres in cortex was measured in the brain of reserpinized rats.*: No significant effect at doses approximately 40 times the ED50; type: functional
Rattus norvegicus [13] = species on record: Rattus norvegicus; assay: ED50 value was measured as dose required to produce a half-maximal reduction of Serotonin (5-HTP) accumulation in striatum of reserpinized rat brain; type: functional
Rattus norvegicus [14] = species on record: Rattus norvegicus; assay: ED50 value was measured as dose required to produce a half-maximal reduction of Dopa accumulation in the striatum of reserpinized rat brain; I is Inactive, no significant effect at doses approximately 10 times the ED50 for Dopa accumulation; type: functional, organism-based
Rattus norvegicus [15] = species on record: Rattus norvegicus; assay: ED50 value was measured as dose required to produce a half-maximal reduction of Dopa accumulation in limbic area of reserpinized rat brain; I is Inactive, no significant effect at doses approximately 10 times the ED50 for Dopa accumulation; type: functional, organism-based
Rattus norvegicus [16] = assay: ED50 value was measured as dose required to produce a half-maximal reduction of Serotonin (5-HTP) accumulation in striatum of reserpinized rat brain; I is Inactive at 2800 nmol/kg; type: functional, organism-based
Rattus norvegicus [17] = species on record: Rattus norvegicus; assay: ED50 value was measured as dose required to produce a half-maximal reduction of Serotonin (5-HTP) accumulation in striatum of reserpinized rat brain; I is Inactive, no significant effect at doses approximately 10 times the ED50 for Dopa accumulation; type: functional, organism-based
Rattus norvegicus [18] = species on record: Rattus norvegicus; assay: Percent reduction of hemispheres in cortex was measured in the brain of reserpinized rats; I is Inactive, no significant effect at doses approximately 10 times the ED50 for Dopa accumulation; type: functional, organism-based
Rattus norvegicus [19] = assay: ED50 value was measured as dose required to produce a half-maximal reduction of Serotonin (5-HTP) accumulation in limbic area of reserpinized rat brain; I is Inactive at 2800 nmol/kg; type: functional, organism-based
Rattus norvegicus [20] = assay: ED50 value was measured as dose required to produce a half-maximal reduction of Dopa accumulation in limbic area of reserpinized rat brain; I is Inactive at 2800 nmol/kg; type: functional, organism-based
Rattus norvegicus [21] = assay: ED50 value was measured as dose required to produce a half-maximal reduction of Dopa accumulation in the striatum of reserpinized rat brain; I is Inactive at 2800 nmol/kg; type: functional, organism-based
Rattus norvegicus [22] = assay: Percent reduction of hemispheres in cortex was measured in the brain of reserpinized rats; I is Inactive at 2800 nmol/kg; type: functional, organism-based
Rattus norvegicus [23] = species on record: Rattus norvegicus; assay: ED50 value was measured as dose required to produce a half-maximal reduction of Serotonin (5-HTP) accumulation in limbic area of reserpinized rat brain; I is Inactive, no significant effect at doses approximately 10 times the ED50 for Dopa accumulation; type: functional, organism-based
Rattus norvegicus [24] = assay: ED50 value was measured as dose required to produce a half-maximal reduction of Dopa accumulation in the striatum of reserpinized rat brain; I is Inactive at 500 nmol/kg; type: functional, organism-based
Rattus norvegicus [25] = assay: ED50 value was measured as dose required to produce a half-maximal reduction of Dopa accumulation in limbic area of reserpinized rat brain; I is Inactive at 500 nmol/kg; type: functional, organism-based
Rattus norvegicus [26] = species on record: Rattus norvegicus; assay: ED50 for 5-HTP in cortex hemispheres was measured in the brain of reserpinized rats.
Rattus norvegicus [27] = species on record: Rattus norvegicus; assay: ED50 value was measured as dose required to produce a half-maximal reduction of Dopa accumulation in the striatum of reserpinized rat brain; I is Inactive, no significant effect at doses approximately 40 times the ED50 for Dopa accumulation; type: functional, organism-based
Rattus norvegicus [28] = species on record: Rattus norvegicus; assay: ED50 value was measured as dose required to produce a half-maximal reduction of Dopa accumulation in limbic area of reserpinized rat brain; I is Inactive, no significant effect at doses approximately 40 times the ED50 for Dopa accumulation; type: functional, organism-based
Rattus norvegicus [29] = assay: Percent reduction of hemispheres in cortex was measured in the brain of reserpinized rats.*: No significant effect at doses approximately 40 times the ED50; IA is Inactive at 45000 nmol/kg; type: functional, organism-based
Rattus norvegicus [30] = assay: ED50 value was measured as dose required to produce a half-maximal reduction of Serotonin (5-HTP) accumulation in striatum of reserpinized rat brain; I is Inactive at 45000 nmol/kg; type: functional, organism-based
Rattus norvegicus [31] = assay: ED50 value was measured as dose required to produce a half-maximal reduction of Serotonin (5-HTP) accumulation in limbic area of reserpinized rat brain; I is Inactive at 45000 nmol/kg; type: functional, organism-based
Rattus norvegicus [32] = assay: ED50 value was measured as dose required to produce a half-maximal reduction of Dopa accumulation in the striatum of reserpinized rat brain; Maximal reduction of Dopa could not be obtained. 60% reduction from control level at 12500 nmol/Kg; type: functional, organism-based
Rattus norvegicus [33] = assay: ED50 value was measured as dose required to produce a half-maximal reduction of Dopa accumulation in limbic area of reserpinized rat brain; Maximal reduction of Dopa could not be obtained. 40% reduction from control level at 12500 nmol/Kg; type: functional, organism-based
[34] = Rattus norvegicus, Striatum, read-out: ED50
[35] = Rattus norvegicus, Brain, read-out: ED50

SMILES	Motor activity (Rattus norvegicus [3])	ED50 (Rattus norvegicus [1]; [34]) [µmol/kg]	ED50 (Rattus norvegicus [4])	ED50 (Rattus norvegicus [2]; [35]) [µmol/kg]	ED50 (Rattus norvegicus [5])	Hemispheres reduction (Rattus norvegicus [6])	other results
CCCN1CCCC2c3cc(O)ccc3CCC21 (stereo in doubt; 9) [listing 1 of 2 here]	365						ED50 (Rattus norvegicus [1]): 12 nM/kg; ED50 (Rattus norvegicus [2]): 8 nM/kg
CCCN(CCC)C1CCc2ccc(O)cc2C1 (configuration not stated)		0.03	inactive	0.027	inactive	inactive	
CCCCN1CCCC2c3cccc(O)c3CCC21 (configuration not stated)	418	0.07	inactive	0.08	inactive		Hemispheres reduction (Rattus norvegicus [7]): inactive
CCCN(CCC)[C@@H]1CCc2ccc(O)cc2C1		0.17		0.18			
CCCN1CCCC2c3cc(O)ccc3CCC21 (stereo in doubt; 8) [listing 1 of 2 here]							ED50 (Rattus norvegicus [8]): inactive; ED50 (Rattus norvegicus [9]): inactive; Hemispheres reduction (Rattus norvegicus [10]): inactive
CCCN1CCCC(c2cccc(O)c2)C1 (configuration not stated)		3.6	inactive	3.6	inactive	inactive	
CN1CCc2cccc3c2[C@H]1Cc1ccc(O)c(O)c1-3 [APOMORPHINE]	624	0.22		0.19		inactive	
CCCN1CCCC2c3cccc(O)c3CCC21 (stereo in doubt; 7) [listing 1 of 2 here]			inactive		inactive	inactive	
CCCN1CCCC2c3c(O)cccc3CCC21 (stereo in doubt; 18) [listing 1 of 2 here]							ED50 (Rattus norvegicus [11]): 230 nM/kg; Hemispheres reduction (Rattus norvegicus [12]): 160; ED50 (Rattus norvegicus [13]): 180 nM/kg
CCCN1CCCC2c3cc(O)ccc3CCC21 (stereo in doubt; 9) [listing 2 of 2 here]			inactive		inactive	inactive	
CCCN1CCCC2c3c(O)cccc3CCC21 (stereo in doubt; 17) [listing 1 of 2 here]							ED50 (Rattus norvegicus [14]): inactive; ED50 (Rattus norvegicus [15]): inactive
CCCN1CCCC2c3ccc(O)cc3CCC21 (configuration not stated)	179	0.53		0.54			ED50 (Rattus norvegicus [16]): inactive; ED50 (Rattus norvegicus [17]): inactive; Hemispheres reduction (Rattus norvegicus [18]): inactive; ED50 (Rattus norvegicus [19]): inactive; ED50 (Rattus norvegicus [20]): inactive; ED50 (Rattus norvegicus [21]): inactive; Hemispheres reduction (Rattus norvegicus [22]): inactive; ED50 (Rattus norvegicus [23]): inactive
CCCN1CCCC2c3cc(O)ccc3CCC21 (stereo in doubt; 8) [listing 2 of 2 here]							ED50 (Rattus norvegicus [1]): 3400 nM/kg; ED50 (Rattus norvegicus [2]): 2000 nM/kg
CCCN1CCCC2c3c(O)cccc3CCC21 (stereo in doubt; 18) [listing 2 of 2 here]							ED50 (Rattus norvegicus [24]): inactive; ED50 (Rattus norvegicus [25]): inactive
CCCN1CCCC2c3c(O)cccc3CCC21 (stereo in doubt; 17) [listing 2 of 2 here]							ED50 (Rattus norvegicus [11]): 3400 nM/kg; Hemispheres reduction (Rattus norvegicus [12]): 4500; ED50 (Rattus norvegicus [13]): 3400 nM/kg
CCCN(CCC)C1CCc2c(O)cccc2C1 (configuration not stated) [5-OH-DPAT]	688	0.009	inactive	0.011	inactive	inactive	
CCCN1CCCC2c3cccc(O)c3CCC21 (stereo in doubt; 7) [listing 2 of 2 here]	327	0.13		0.13			
CCCN1CCCC2c3cccc(O)c3CCC21 (stereo in doubt; 6) [listing 1 of 2 here]	17						
CCCN(CCC)C1CCc2cccc(O)c2C1 (configuration not stated) [8-OH-DPAT]							ED50 (Rattus norvegicus [26]): 68 nmol/kg; ED50 (Rattus norvegicus [27]): inactive; ED50 (Rattus norvegicus [28]): inactive; ED50 (Rattus norvegicus [11]; [35]): 0.048 µmol/kg; ED50 (Rattus norvegicus [13]; [34]): 0.045 µmol/kg
CCCN1CCCC2c3cccc(O)c3CCC21 (stereo in doubt; 6) [listing 2 of 2 here]							Hemispheres reduction (Rattus norvegicus [29]): inactive; ED50 (Rattus norvegicus [30]): inactive; ED50 (Rattus norvegicus [31]): inactive; ED50 (Rattus norvegicus [32]): Weak activity; ED50 (Rattus norvegicus [33]): Weak activity
